According to paper PMC3542617 (Cell Death & Disease, 2012):
pIC50, pKi: −log10 of the molar value. “Also recorded” adds a separate entry of the source.

What was measured:
ATM [1] = target: T1, ATM (Homo sapiens, UniProt Q13315); assay: Biochemical inhibition of ATR and related kinases
DNA-PK [2] = target: T2, DNA-PK (Homo sapiens, UniProt P78527); assay: Biochemical inhibition of ATR and related kinases
mTOR = mTOR (Homo sapiens, UniProt P42345); assay: Biochemical inhibition of ATR and related kinases
PI3Kγ = PI3Kγ (Homo sapiens, UniProt P48736); assay: Biochemical inhibition of ATR and related kinases
ATM [3] = target: T1, ATM; assay: Cellular inhibition of ATR and related kinases; format: cell-based
DNA-PK [4] = target: T2, DNA-PK; assay: Cellular inhibition of ATR and related kinases; format: cell-based
phospho-Ser345-Chk1 = assay: Immunoblot for Chk1 phosphorylation; format: cell-based; conditions: VE-822 80 nM; gemcitabine 100 nM, XRT 6 Gy; PDAC cells
Summary of the method: (§1)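 Lysates were taken 2 h post-XRT or 4 h post-gemcitabine, after cold PBS rinse, in reducing Triton lysis buffer. Phospho-Chk1 antibody was used at 1:1000; β-actin was the loading control.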

[5] = test system: ATM, Chk2 or DNA-PK phosphorylation; assay: Immunoblot for ATM/Chk2 and DNA-PK phosphorylation; format: cell-based; conditions: VE-822 80 nmol/L; XRT 6 Gy
[6] = test system: PDAC cells (PSN-1, MiaPaCa-2, PancM); assay: Clonogenic survival assay, pancreatic cancer cells; format: cell-based
[7] = test system: fibroblasts (HFL-1, MRC5); assay: Clonogenic survival assay, normal fibroblasts; format: cell-based, human; conditions: VE-822 80 nM
[8] = test system: phospho-Ser345-Chk1 in HFL-1 normal fibroblasts; assay: Phospho-Chk1; format: cell-based, human; conditions: VE-822 80 nM
Summary of the method: as §1

[9] = test system: human dermal microvascular endothelial cells (HDMECs); assay: Capillary tube formation; format: cell-based; conditions: VE-822 80 nM; XRT 6 Gy or gemcitabine 50 nM
[10] = test system: PSN-1 and MiaPaCa-2 cells; assay: Analysis of γH2AX, 53BP1 and Rad51 foci; format: cell-based
[11] = test system: PSN-1 and MiaPaCa-2 cells; assay: Cell-cycle assay; format: cell-based
PSN-1 cells = assay: Apoptosis in vitro assay; format: cell-based; conditions: for apoptosis, single agent: VE-822 80 nM or gemcitabine 10 nM, 48 h after XRT time point
Summary of the method: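 For PSN-1 cells, gemcitabine (10 nM) was given 24 h pre-XRT, then replaced with fresh medium. […] Cells were analysed at 48 h post-XRT by Annexin V-FITC/PI flow cytometry to separate early apoptotic from necrotic cells.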

[12] = test system: phospho-Ser-345-Chk1 in PSN-1 xenografts; assay: Chk1 phosphorylation; format: in vivo, mice; conditions: VE-822 60 mg/kg d0, 1; gemcitabine 100 mg/kg d0; XRT 6 Gy d1; 2 h post-XRT
PSN-1 xenografts = assay: Tumor growth delay, PSN-1 xenografts; format: in vivo, mice
Summary of the method: (§2)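 Female Balb/c nude mice were inoculated s.c. with 10^6 cells in serum-free medium plus Matrigel and randomized at ~80 mm3 (day 0). […] Tumor volume was tracked to 600 mm3 (TV600); n=4–5.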

MiaPaCa-2 xenografts = assay: Tumor growth delay, MiaPaCa-2 xenografts; format: in vivo, mice; conditions: experiment III
Summary of the method: as §2

[13] = Body weight of mice in growth delay experiments; format: in vivo
[14] = test system: small intestine (jejunum); assay: Intestinal damage after abdominal XRT; format: in vivo, mice
[15] = test system: tumor xenograft vessel density; assay: Tumor vessel density; format: in vivo, mice
Summary of the method: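 Frozen xenograft tumors were cut into 10-μm sections, treated with 0.3% H2O2 for 20 min, then blocked in TNB for 30 min. Sections were stained 1 h with rat anti-mouse CD31 (1:50), then anti-rat […]. Vessels per field were counted in five random viable 10× fields per tumor, n=4–5 tumors per group.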

[16] = test system: γH2AX in PSN-1 tumor xenografts; assay: SPECT imaging of γH2AX in pancreatic tumor xenografts; format: in vivo, mice
Summary of the method: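 111In-DTPA–anti-γH2AX-Tat was injected 2 h before radiation, and SPECT/CT was run at 24 h post-XRT. Tumor uptake came from volume-of-interest analysis as %ID/g; organs were then removed, weighed and counted.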

T1 sequence (Q13315 whole entry, species assumed): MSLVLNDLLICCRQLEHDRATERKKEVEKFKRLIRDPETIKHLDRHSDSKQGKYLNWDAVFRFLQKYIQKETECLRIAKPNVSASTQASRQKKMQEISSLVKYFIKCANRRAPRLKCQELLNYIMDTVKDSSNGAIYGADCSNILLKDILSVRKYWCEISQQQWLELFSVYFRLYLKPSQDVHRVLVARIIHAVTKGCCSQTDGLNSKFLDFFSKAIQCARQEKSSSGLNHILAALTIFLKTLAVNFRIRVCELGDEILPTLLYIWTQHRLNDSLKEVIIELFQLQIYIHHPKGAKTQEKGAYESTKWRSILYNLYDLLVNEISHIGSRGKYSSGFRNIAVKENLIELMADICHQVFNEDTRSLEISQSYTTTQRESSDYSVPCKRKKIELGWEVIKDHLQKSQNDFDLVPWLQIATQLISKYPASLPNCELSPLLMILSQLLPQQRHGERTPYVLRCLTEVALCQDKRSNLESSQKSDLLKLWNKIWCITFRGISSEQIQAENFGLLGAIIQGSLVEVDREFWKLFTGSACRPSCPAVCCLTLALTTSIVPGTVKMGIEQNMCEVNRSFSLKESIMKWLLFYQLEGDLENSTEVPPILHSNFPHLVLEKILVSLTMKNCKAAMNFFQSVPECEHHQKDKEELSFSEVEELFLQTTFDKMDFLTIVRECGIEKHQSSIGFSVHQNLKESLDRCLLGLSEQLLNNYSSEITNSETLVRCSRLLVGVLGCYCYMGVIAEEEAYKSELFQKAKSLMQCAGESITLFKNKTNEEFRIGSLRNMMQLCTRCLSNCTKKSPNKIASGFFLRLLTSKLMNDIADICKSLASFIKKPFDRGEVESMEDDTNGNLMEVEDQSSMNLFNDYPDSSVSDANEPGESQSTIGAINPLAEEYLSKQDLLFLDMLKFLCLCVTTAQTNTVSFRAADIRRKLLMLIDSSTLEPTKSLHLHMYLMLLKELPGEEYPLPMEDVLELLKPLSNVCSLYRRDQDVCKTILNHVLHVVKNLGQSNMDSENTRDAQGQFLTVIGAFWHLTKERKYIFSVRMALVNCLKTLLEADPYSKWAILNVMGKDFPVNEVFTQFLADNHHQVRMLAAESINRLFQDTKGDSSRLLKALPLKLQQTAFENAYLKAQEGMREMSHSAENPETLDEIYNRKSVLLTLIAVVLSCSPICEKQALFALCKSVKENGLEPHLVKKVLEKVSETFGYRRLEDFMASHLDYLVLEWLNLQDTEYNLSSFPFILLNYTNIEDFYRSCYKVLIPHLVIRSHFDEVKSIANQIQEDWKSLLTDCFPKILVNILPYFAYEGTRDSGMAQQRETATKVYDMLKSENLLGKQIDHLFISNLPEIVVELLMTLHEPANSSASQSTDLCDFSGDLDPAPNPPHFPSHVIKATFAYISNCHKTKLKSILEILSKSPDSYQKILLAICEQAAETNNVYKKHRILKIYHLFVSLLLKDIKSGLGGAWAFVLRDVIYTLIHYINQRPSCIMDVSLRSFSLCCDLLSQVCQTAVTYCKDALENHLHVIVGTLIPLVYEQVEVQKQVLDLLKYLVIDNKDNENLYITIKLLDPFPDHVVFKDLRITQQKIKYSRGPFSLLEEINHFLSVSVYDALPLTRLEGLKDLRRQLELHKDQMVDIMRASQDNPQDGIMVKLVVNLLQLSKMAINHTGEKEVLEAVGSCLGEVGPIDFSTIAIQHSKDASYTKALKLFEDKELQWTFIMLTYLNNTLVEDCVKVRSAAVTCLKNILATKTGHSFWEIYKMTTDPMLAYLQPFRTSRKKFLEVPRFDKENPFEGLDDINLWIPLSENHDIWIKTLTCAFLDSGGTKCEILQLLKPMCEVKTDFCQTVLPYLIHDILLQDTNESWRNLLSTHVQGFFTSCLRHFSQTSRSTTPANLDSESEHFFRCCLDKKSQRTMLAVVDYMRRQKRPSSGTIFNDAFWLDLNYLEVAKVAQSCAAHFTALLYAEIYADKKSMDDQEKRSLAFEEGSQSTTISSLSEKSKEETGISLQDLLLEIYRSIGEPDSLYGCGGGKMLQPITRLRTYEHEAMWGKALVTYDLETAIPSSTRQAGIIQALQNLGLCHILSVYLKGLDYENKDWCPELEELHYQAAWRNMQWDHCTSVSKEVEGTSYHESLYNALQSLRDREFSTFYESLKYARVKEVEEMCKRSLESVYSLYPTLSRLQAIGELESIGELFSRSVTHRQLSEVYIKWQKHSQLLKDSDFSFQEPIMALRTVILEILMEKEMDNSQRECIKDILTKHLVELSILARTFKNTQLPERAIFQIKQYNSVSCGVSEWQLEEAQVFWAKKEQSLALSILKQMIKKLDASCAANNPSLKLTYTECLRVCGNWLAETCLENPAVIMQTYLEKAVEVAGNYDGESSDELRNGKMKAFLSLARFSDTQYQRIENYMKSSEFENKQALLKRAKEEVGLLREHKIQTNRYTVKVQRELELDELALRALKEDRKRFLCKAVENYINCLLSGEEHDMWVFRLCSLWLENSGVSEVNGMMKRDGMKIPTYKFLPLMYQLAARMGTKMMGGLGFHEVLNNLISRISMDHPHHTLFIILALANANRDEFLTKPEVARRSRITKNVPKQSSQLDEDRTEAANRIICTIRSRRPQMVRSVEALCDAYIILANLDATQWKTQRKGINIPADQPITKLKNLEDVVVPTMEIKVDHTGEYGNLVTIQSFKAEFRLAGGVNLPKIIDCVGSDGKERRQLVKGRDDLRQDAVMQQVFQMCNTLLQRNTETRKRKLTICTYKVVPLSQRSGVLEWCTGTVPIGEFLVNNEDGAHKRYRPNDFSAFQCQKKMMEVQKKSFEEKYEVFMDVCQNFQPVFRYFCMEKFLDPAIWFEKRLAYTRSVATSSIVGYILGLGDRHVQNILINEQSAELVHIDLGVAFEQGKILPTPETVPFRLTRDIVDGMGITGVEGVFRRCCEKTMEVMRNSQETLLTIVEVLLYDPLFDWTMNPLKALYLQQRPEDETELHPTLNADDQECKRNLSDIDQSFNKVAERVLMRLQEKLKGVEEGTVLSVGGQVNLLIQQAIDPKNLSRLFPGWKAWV
Sequence of PI3Kγ (P48736 whole entry, species assumed): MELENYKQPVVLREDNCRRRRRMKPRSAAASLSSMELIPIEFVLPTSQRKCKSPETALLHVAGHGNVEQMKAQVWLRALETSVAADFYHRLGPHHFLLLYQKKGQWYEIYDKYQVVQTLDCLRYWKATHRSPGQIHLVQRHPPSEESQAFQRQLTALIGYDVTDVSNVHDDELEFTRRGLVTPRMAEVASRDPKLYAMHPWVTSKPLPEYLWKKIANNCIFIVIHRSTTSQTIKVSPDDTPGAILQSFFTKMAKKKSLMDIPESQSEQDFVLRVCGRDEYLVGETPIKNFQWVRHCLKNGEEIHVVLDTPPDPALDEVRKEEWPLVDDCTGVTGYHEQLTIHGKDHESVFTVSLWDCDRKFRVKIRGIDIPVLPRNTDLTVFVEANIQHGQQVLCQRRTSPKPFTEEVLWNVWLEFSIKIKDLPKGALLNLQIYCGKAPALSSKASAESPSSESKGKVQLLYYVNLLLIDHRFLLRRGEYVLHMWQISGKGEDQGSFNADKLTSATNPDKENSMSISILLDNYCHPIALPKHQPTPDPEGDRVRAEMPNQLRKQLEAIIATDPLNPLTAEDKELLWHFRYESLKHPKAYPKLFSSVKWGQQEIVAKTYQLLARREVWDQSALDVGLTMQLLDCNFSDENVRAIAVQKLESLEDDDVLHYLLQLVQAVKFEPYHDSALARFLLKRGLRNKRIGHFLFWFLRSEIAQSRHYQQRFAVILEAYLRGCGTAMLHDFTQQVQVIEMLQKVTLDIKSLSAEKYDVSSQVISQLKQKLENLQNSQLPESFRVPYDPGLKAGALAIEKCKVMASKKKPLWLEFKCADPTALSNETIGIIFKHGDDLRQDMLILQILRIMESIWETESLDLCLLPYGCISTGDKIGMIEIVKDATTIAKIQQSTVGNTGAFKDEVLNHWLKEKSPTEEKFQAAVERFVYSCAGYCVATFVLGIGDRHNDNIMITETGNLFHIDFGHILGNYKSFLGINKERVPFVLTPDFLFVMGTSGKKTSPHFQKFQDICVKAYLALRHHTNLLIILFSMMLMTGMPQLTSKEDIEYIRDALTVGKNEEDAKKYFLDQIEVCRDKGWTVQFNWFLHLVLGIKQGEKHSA

CNCc1ccc(-c2cc(-c3nc(-c4ccc(S(=O)(=O)C(C)C)cc4)cnc3N)on2)cc1 [VE-822]
pKi (ATM [1]): 7.47
pKi (DNA-PK [2]): < 5.40
pKi (mTOR): < 6.00
pKi (PI3Kγ): 6.66
pIC50 (ATM [3]): 5.59
pIC50 (DNA-PK [4]): 4.74
phospho-Ser345-Chk1 after gemcitabine, XRT or both (phospho-Ser345-Chk1): reduced phospho-Ser345-Chk1
ATM, Chk2 or DNA-PK phosphorylation in response to radiation [5]: did not inhibit ATM, Chk2 or DNA-PK phosphorylation
clonogenic survival of irradiated PDAC ([6]; VE-822 80 nM, 1 h before until 18 h post-XRT): decreased survival of irradiated PDAC
reduction of survival after chemoradiotherapy (triple combination) ([6]; gemcitabine 10 or 5 nM 24 h, VE-822 80 nM, XRT 4 Gy): dramatically more after chemoradiotherapy
reduction of survival on adding VE-822 to gemcitabine ([6]; gemcitabine 24 h, then VE-822 80 nM 18 h): 2–3 fold
clonogenic survival of normal fibroblasts after XRT or gemcitabine [7]: did not alter clonogenic survival of fibroblasts
phospho-Ser345-Chk1 after gemcitabine, XRT or chemoradiotherapy [8]: reduced phospho-Ser345-Chk1
tube formation after XRT or gemcitabine [9]: did not modify tube formation
residual γH2AX and 53BP1 foci ([10]; VE-822 80 nM 1 h before XRT 6 Gy, 24 h post-XRT, vs XRT): increased XRT-induced residual γH2AX and 53BP1 foci
Rad51 foci ([10]; VE-822 80 nM pre-treatment, XRT 6 Gy, 6 h post-XRT): decreased Rad51 foci after XRT
γH2AX, 53BP1 or Rad51 foci, VE-822 alone ([10]; VE-822 alone (data not shown)): no effect on γH2AX, 53BP1 or Rad51 foci
XRT-enriched G2/M-phase-fraction ([11]; VE-822 80 nM + XRT 6 Gy): abrogated by co-treatment with VE-822
cell-cycle distribution, VE-822 alone ([11]; VE-822 80 nM, 12 h and 24 h): increased the G1-phase-fraction
gemcitabine-induced S-phase arrest ([11]; gemcitabine 10 nM then VE-822 80 nM): not affected by VE-822
apoptosis, single agent (PSN-1 cells): little effect
apoptosis, combinations of VE-822, XRT and/or gemcitabine (PSN-1 cells; VE-822 80 nM, XRT 6 Gy, gemcitabine 10 nM, strongest in triple combination): enhanced early and late apoptosis
phospho-Ser-345-Chk1 in xenografts after DNA-damaging agents [12]: inhibited phospho-Ser-345-Chk1 in xenografts
tumor growth, VE-822 alone (PSN-1 xenografts; experiment I, 60 mg/kg days 0–5): no effect on tumor growth
TV600 (time to 600 mm^3), XRT plus VE-822 vs XRT alone (PSN-1 xenografts; experiment I, 60 mg/kg for 6 or 4 days, 6 Gy day 1, P<0.001): more than doubled the TV600 of XRT alone
tumor regrowth, VE-822 + fractionated XRT vs fractionated XRT (PSN-1 xenografts; experiment II, 60 mg/kg days 0–5, 5 x 2 Gy days 1–5, P<0.001): significantly delayed regrowth compared with XRT1–5
radiosensitisation (TV400) with intermittent dosing (PSN-1 xenografts; experiment IV, 15, 30 and 60 mg/kg, days 0, 2 and 4, 6 Gy): dose-dependent radiosensitisation response
tumor growth delay, gemcitabine + XRT + VE-822 vs gemcitabine + XRT (PSN-1 xenografts; experiment V, P<0.001): substantially prolonged the tumor growth delay compared with the Gem0XRT1 group
tumor growth delay, VE-822 + XRT vs XRT (PSN-1 xenografts; experiment V, VE-822 60 mg/kg d1, 3, 5, XRT d1, P<0.05): significantly longer compared with the XRT1 group
TV400, gemcitabine + VE-822 vs gemcitabine alone (PSN-1 xenografts; experiment V, gemcitabine 100 mg/kg d0, VE-822 60 mg/kg d1, 3, 5, P>0.05): did not significantly increase TV400 compared with gemcitabine alone
tumor growth, VE-822 alone vs control (MiaPaCa-2 xenografts; 60 mg/kg days 0–5): no statistical change in tumor growth
tumors that regrew, VE-822 + XRT (MiaPaCa-2 xenografts; 60 mg/kg days 0–5, 6 Gy day 1, n=4): 2/4
TV600 of regrowing tumors, VE-822 + XRT vs XRT (MiaPaCa-2 xenografts; two regrowing tumors, P<0.001): significantly longer than the TV600 for the XRT1 group
body weight ([13]; growth delay experiment I): No body weight loss
body weight ([13]; growth delay experiment II): no effects on body weight
body weight ([13]; growth delay experiment III): no weight loss
body weight ([13]; growth delay experiment IV): No weight loss
body weight ([13]; growth delay experiment V): no weight loss
villus tip loss and villi length, VE-822 + XRT vs XRT alone ([14]; 60 mg/kg days 0, 2, 4, 6 Gy day 0, day 5): did not increase villus tip loss or villi shortening
body weight loss, combination vs XRT-only ([14]; abdominal XRT 6 Gy): equivalent body weight loss
vessel density, addition of VE-822 and/or XRT to gemcitabine ([15]; growth delay experiment V): did not alter vessel density significantly
vessel density, VE-822 alone or with XRT ([15]; growth delay experiments I-III): did not alter vessel density
tumor uptake of 111In-DTPA–anti-γH2AX-Tat, VE-822 alone ([16]; 60 mg/Kg days 0 and 1): no elevation in uptake
tumor uptake of 111In-DTPA–anti-γH2AX-Tat, VE-822 plus XRT, higher compared with XRT ([16]; 60 mg/Kg days 0 and 1, 6 Gy day 1, 24 h post-XRT, P<0.05): 44%

Nc1ccn([C@@H]2O[C@H](CO)[C@@H](O)C2(F)F)c(=O)n1 [gemcitabine, reference compound]
apoptosis, single agent (PSN-1 cells): increased apoptosis slightly
tumor growth, gemcitabine alone (PSN-1 xenografts; 100 mg/kg i.p. day 0): did not alter tumor growth significantly; also recorded: does not itself lead to tumor growth delay
tumor growth delay, gemcitabine + XRT vs gemcitabine (PSN-1 xenografts; experiment V, P<0.05): increased tumor growth delay compared with Gem0
vessel density after gemcitabine ([15]; growth delay experiment V): significantly reduced vessel density
